Laboratory results published in ChEMBL document CHEMBL1124707, “N-phenyl-N'-pyridinylureas as anticonvulsant agents” (1990).

Columns and labels:
Mus musculus [1] = species on record: Mus musculus; format: functional
Mus musculus [2] = species on record: Mus musculus; experiment: animal or person; format: functional; conditions: 0.5 h, read-out: MED
Mus musculus [3] = species on record: Mus musculus; experiment: Protective activity against Maximal Electroshock seizures(MES) at 60 min was determined; format: functional; conditions: 1 h
Mus musculus [4] = experiment: The compound was tested for Ataxia(ATAX) by the inverted screen test, after intraperitoneal administration at 120 min; format: functional; conditions: ip, 2 h
Mus musculus [5] = experiment: The compound was tested for Ataxia(ATAX) by the inverted screen test after (ip) administration at 120 min; format: functional; conditions: 2 h
Mus musculus [6] = species on record: Mus musculus; experiment: Protective activity against Maximal Electroshock seizures(MES) in mice was determined at 90 min; format: functional; conditions: 1.5 h
Mus musculus [7] = experiment: The compound was tested for Ataxia(ATAX) by the inverted screen test, after oral administration in mouse at 60 min; format: functional; conditions: 1 h
Method in brief: (§1)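 Mice were dosed orally, with doses calculated as free base. They were placed on an inverted square of wire mesh, and falling off was scored as impairment. Ten mice per dose were tested at the stated time, giving an ED50 with 95% confidence interval.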

Mus musculus [8] = species on record: Mus musculus; experiment: The compound was tested for protective activity against Maximal Electroshock seizures(MES) at 60 min in mice; format: functional; conditions: 1 h
Mus musculus [9] = experiment: The compound was tested for Ataxia(ATAX) by the inverted screen test, after intraperitoneal administration at 120 min in mice; format: functional; conditions: ip, 2 h
Rattus norvegicus [10] = experiment: The compound was tested for Ataxia(ATAX) by the inverted screen test, after oral administration in rat at 240 min; conditions: 4 h
Mus musculus [11] = species on record: Mus musculus; experiment: Protective activity was determined against Maximal Electroshock seizures(MES) in mouse at 30 min; format: functional; conditions: 0.5 h
Method in brief: (§2)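 Male Swiss-Webster mice (25–32 g, fed) were dosed orally, with the compound in water or in a 0.2% (hydroxymethyl)cellulose suspension and doses calculated as free base. Absence of tonic hind-limb extension counted as protection. Ten mice per dose were used, giving an ED50 with 95% confidence interval.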

Rattus norvegicus [12] = species on record: Rattus norvegicus; experiment: Protective activity was determined against Maximal Electroshock seizures(MES) in rat at 60 min; format: functional; conditions: 1 h
Method in brief: (§3)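 Rats were dosed orally and tested against maximal electroshock, with the test time after dosing given per line. Doses were calculated as free base. ED50 is reported with 95% confidence interval.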

Mus musculus [13] = species on record: Mus musculus; experiment: Protective activity was determined against Maximal Electroshock seizures(MES) in mouse at 120 min; format: functional; conditions: 2 h
Method in brief: as §2

Rattus norvegicus [14] = species on record: Rattus norvegicus; experiment: Protective activity was determined against Maximal Electroshock seizures(MES) in rat at 30 min; format: functional; conditions: 0.5 h
Method in brief: as §3

Mus musculus [15] = experiment: The compound was tested for Ataxia(ATAX) by the inverted screen test, after oral administration in mouse at 120 min; format: functional; conditions: 2 h
Method in brief: as §1

Structure (SMILES)	MAD (Mus musculus [1])	minimal effective dose (Mus musculus [2])	further results
O=C(Nc1ccncc1)Nc1ccccc1F	100 mg/kg	100 mg/kg	
CC(C)c1ccc(NC(=O)Nc2ccncc2)cc1	>300 mg/kg	> 300 mg/kg	
O=C(Nc1ccncc1)Nc1ccccc1O	>300 mg/kg	> 300 mg/kg	
CC(C)NC(=O)Nc1ccncc1	300 mg/kg	300 mg/kg	
Cc1cccc(Cl)c1NC(N)=O	300 mg/kg	100 mg/kg	
O=C(Nc1ccncc1)Nc1c(Cl)cccc1Cl	>300 mg/kg	100 mg/kg	ED50 (Mus musculus [3]): 30 mg/kg; ED50 (Mus musculus [4]): 293 mg/kg
Cc1cc(C)c(NC(=O)Nc2ccncc2)c(Cl)c1	>300 mg/kg	100 mg/kg	
CC(C)c1ccccc1NC(=O)Nc1ccncc1	300 mg/kg	100 mg/kg	
O=C(Nc1ccncc1)Nc1ccccc1C(=O)O	>300 mg/kg	> 300 mg/kg	
Cc1cccc(Cl)c1NC(=O)NCc1ccncc1	>300 mg/kg	> 300 mg/kg	
Cc1cccc(Cl)c1NC(=O)Nc1cccnc1	300 mg/kg	100 mg/kg	
Cc1cccc(C)c1NC(=O)Nc1ccncc1	100 mg/kg	30 mg/kg	ED50 (Mus musculus [5]): 138 mg/kg; ED50 (Mus musculus [6]): 21 mg/kg
O=C(Nc1ccncc1)Nc1ccc(Cl)cc1	>300 mg/kg	> 300 mg/kg	
Cc1ccc(NC(=O)Nc2ccncc2)c(C)c1	>300 mg/kg	> 300 mg/kg	
O=C(Nc1ccncc1)Nc1c(Cl)cc(Cl)cc1Cl	300 mg/kg	300 mg/kg	
CN(C)c1ccccc1NC(=O)Nc1ccncc1	100 mg/kg	100 mg/kg	
O=C(Nc1ccncc1)Nc1ccccc1Br	>300 mg/kg	100 mg/kg	
Cc1cccc(Cl)c1NC(=O)Nc1c(C)cccc1Cl	>300 mg/kg	> 300 mg/kg	
Cc1cccc(Cl)c1NC(=O)Nc1ccccn1	>300 mg/kg	100 mg/kg	

Structure (SMILES)	MAD (Mus musculus [1])	minimal effective dose (Mus musculus [2])	further results
COc1ccccc1NC(=O)Nc1ccncc1	>300 mg/kg	100 mg/kg	
Cc1cccc(Cl)c1NC(=O)Nc1ccncc1	300 mg/kg	30 mg/kg	ED50 (Mus musculus [7]): 210 mg/kg; ED50 (Mus musculus [8]): 46 mg/kg; ED50 (Mus musculus [9]): 251 mg/kg; ED50 (Rattus norvegicus [10]): 408 mg/kg; ED50 (Mus musculus [11]): 14 mg/kg; ED50 (Rattus norvegicus [12]): 9.2 mg/kg
O=C(Nc1ccncc1)Nc1ccc([N+](=O)[O-])cc1	>300 mg/kg	> 300 mg/kg	
Cc1cccc(C)c1NC(=O)N1CCN(C)CC1	300 mg/kg	100 mg/kg	
Cc1ccccc1NC(=O)Nc1ccncc1	>300 mg/kg	100 mg/kg	
O=C(Nc1ccncc1)Nc1cccc([N+](=O)[O-])c1	>300 mg/kg	> 300 mg/kg	
Cc1cccc(C)c1NC(=O)Nc1ccccn1	>300 mg/kg	300 mg/kg	
O=C(Nc1ccncc1)Nc1c(Cl)cccc1C(F)(F)F	300 mg/kg	100 mg/kg	
Cc1cc(NC(=O)Nc2c(C)cccc2Cl)ccn1	100 mg/kg	30 mg/kg	
O=C(Nc1ccncc1)Nc1ccccc1C(F)(F)F	300 mg/kg	100 mg/kg	
O=C1NC(=O)C(c2ccccc2)(c2ccccc2)N1 [PHENYTOIN]			ED50 (Mus musculus [13]): 8.3 mg/kg; ED50 (Rattus norvegicus [10]): > 300 mg/kg; ED50 (Rattus norvegicus [14]): 30 mg/kg; ED50 (Mus musculus [15]): 78 mg/kg
Cc1cc(C)c(NC(=O)Nc2ccncc2)c(C)c1	300 mg/kg	30 mg/kg	
CC(C)c1cccc(C(C)C)c1NC(=O)Nc1ccncc1	>300 mg/kg	> 300 mg/kg	
O=C(Nc1ccccn1)Nc1c(Cl)cccc1Cl	100 mg/kg	> 300 mg/kg	
COc1cc(C)c(NC(=O)Nc2ccncc2)c(C)c1	>300 mg/kg	> 300 mg/kg	
CC(=O)c1ccc(NC(=O)Nc2ccncc2)cc1	>300 mg/kg	> 300 mg/kg	
O=C(Nc1ccncc1)Nc1ccccc1[N+](=O)[O-]	>300 mg/kg	300 mg/kg	
O=C(Nc1ccncc1)Nc1ccc(Cl)cc1Cl	>300 mg/kg	> 300 mg/kg	
Cc1ccc(NC(=O)Nc2ccncc2)cc1	100 mg/kg	> 300 mg/kg	

Structure (SMILES)	MAD (Mus musculus [1])	minimal effective dose (Mus musculus [2])	further results
CCc1cccc(CC)c1NC(=O)Nc1ccncc1	100 mg/kg	30 mg/kg	
CCOC(=O)c1ccc(NC(=O)Nc2ccncc2)cc1	>300 mg/kg	> 300 mg/kg	
O=C(Nc1ccncc1)Nc1ccc(I)cc1	>300 mg/kg	> 300 mg/kg	
O=C(Nc1ccncc1)Nc1ccc(Oc2ccccc2)cc1	>300 mg/kg	> 300 mg/kg	
O=C(Nc1cccnc1)Nc1c(Cl)cccc1Cl	300 mg/kg	> 300 mg/kg	
O=C(Nc1ccncc1)Nc1ccccc1Cl	>300 mg/kg	100 mg/kg	
O=C(Nc1ccncc1)Nc1c(Cl)cccc1CO	300 mg/kg	> 300 mg/kg	
Nc1ccc(NC(=O)Nc2ccncc2)cc1	300 mg/kg	> 300 mg/kg	
O=C(Nc1ccncc1)Nc1cccc(C(F)(F)F)c1	>300 mg/kg	> 300 mg/kg	
CCOC(=O)c1ccccc1NC(=O)Nc1ccncc1	>300 mg/kg	300 mg/kg	
N#Cc1ccccc1NC(=O)Nc1ccncc1	100 mg/kg	> 300 mg/kg	
O=C(Nc1ccncc1)Nc1ccccc1OCc1ccccc1	30 mg/kg	> 300 mg/kg	
O=C(Nc1ccccc1)Nc1ccncc1	300 mg/kg	100 mg/kg	
Cc1cccc(NC(=O)Nc2ccncc2)c1	>300 mg/kg	> 300 mg/kg	
O=C(Nc1ccncc1)Nc1ccc(F)cc1	300 mg/kg	300 mg/kg	
Cc1c(Cl)cccc1NC(=O)Nc1ccncc1	>300 mg/kg	> 300 mg/kg	
Cc1cccc(C)c1NC(=O)Nc1cccnc1	300 mg/kg	100 mg/kg	
Nc1ccccc1NC(=O)Nc1ccncc1	>300 mg/kg	> 300 mg/kg	
Cc1cccc(C)c1NC(=O)Nc1ccc([N+](=O)[O-])cc1	>300 mg/kg	> 300 mg/kg	
